Compound activity from PubChem.
Only some compounds are listed: those with a hit (about 4.5% of all), similar ones and a draw of the others.
CHO parental Ca: counter-screen for OX1R antagonists: effect in parental CHO cells. parental CHO-K1, ATP-induced calcium, Fluo-8 fluorescence. 0.63% of 330,000 active. AID 463079. inhibition, % at 5.6 µM;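 active = inhibition above that plate's mean sample inhibition plus 3 SD, cut at about 26% in these data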;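 note: 0% = ATP-challenged DMSO wells and 100% = DMSO wells without ATP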
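Material: Parental CHO cells | Reagent: ATP | Compound dosing: Single nominal dose of 5.6 µM per compound | Detection: Intracellular calcium via Fluo-8 no-wash fluorescent dye | Read-out: % inhibition of ATP-induced calcium mobilization | Benchmarks: Low control ATP plus DMSO, high control DMSO only | Replicates: Singlicate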
TAAR1 agonist: agonists of human TAAR1. Q96RJ0. CHO RD-HGA16 TAAR1, Fluo-8 calcium fluorescence; vehicle wells 0%, saturating PEA agonist 100%. activation, % at 3 µM. 0.99% of 360,000 active. AID 624467;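 active = activation above the mean activation of all test compounds in the run plus 3 SD, cut at about 38% in these data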
Target sequence (Q96RJ0 whole entry, looked up): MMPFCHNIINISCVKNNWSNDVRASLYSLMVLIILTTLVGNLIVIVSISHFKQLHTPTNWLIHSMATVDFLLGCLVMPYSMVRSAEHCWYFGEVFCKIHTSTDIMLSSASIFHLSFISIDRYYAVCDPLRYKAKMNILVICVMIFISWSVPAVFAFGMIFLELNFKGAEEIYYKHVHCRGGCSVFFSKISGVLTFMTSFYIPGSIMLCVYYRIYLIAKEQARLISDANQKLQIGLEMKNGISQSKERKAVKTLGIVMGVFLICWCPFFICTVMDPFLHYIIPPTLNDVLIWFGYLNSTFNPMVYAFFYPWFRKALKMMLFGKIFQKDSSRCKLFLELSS
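test system = CHO RD-HGA16 cells carrying human TAAR1 plus Gα16 | schedule = 17-24 h seeding, 75 min 37 °C dye, 30 min RT | compound dosing = 3 µM single concentration | control set = DMSO and PEA EC100 | replicates = n 1 | signal = Fluo-8 fluorescence, 5 s baseline then 140 s kinetic read | measure = percent activation vs PEA EC100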
GPR7 antag: human neuropeptides B/W receptor 1 antagonism. P48145. GPR7-expressing cells, fluorescence antagonist assay. inhibition, % at 4.4 µM. 1.1% of 290,000 active. AID 1861; in the data active = inhibition above about 16%, passing the limit was not always enough;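 note: cells stimulated with the agonist NPW; 0% = agonist with vehicle and 100% = vehicle without agonist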
Target sequence (P48145 whole entry, looked up): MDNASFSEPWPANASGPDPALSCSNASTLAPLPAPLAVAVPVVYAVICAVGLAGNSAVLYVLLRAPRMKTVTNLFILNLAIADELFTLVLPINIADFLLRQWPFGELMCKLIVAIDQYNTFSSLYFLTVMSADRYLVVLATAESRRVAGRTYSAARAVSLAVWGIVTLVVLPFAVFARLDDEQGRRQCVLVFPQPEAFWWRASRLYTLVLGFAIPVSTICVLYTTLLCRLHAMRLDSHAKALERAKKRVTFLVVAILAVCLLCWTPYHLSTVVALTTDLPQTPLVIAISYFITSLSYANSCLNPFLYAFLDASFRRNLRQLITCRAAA
OX1R antag-1: antagonists of human orexin 1 receptor | O43613 | CHO/OX1R cells, Fluo-8 calcium fluorescence, orexin A | inhibition, % at 5 µM | 0.43% of 330,000 active;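 active = inhibition above its plate's threshold, mean inhibition of all tested compounds on the plate plus 3 SD, cut at about 37% in these data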;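 note: 0% = orexin A challenge wells and 100% = SB-334867-A antagonist wells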
TAAR1 antag: human TAAR1 antagonism. inhibition, % at 3 µM. 1.5% of 360,000 active. CHO RD-HGA16 TAAR1, Fluo-8 calcium fluorescence, antagonist. AID 624466;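 active = inhibition above a per-plate cutoff, the mean inhibition of test compounds on that plate plus 3 SD, cut at about 49% in these data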;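 note: 0% = DMSO plus EC80 beta-PEA response and 100% = DMSO alone without agonist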
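Test system: RD-HGA16 CHO cells with stable hTAAR1 and Gα16 / Probe or stimulus: EC80 β-phenethylamine stimulus / Times: seeding 17-24 h prior, 75-min 37 °C, 30-min RT dye loading / Detection: Fluo-8 calcium-sensitive fluorescence / Read-out basis: % inhibition scaled between DMSO and EC80 PEA controls / Repeats: singlicate, one well per test compound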
OX1R antag-2: blocks the human orexin 1 receptor; O43613; OX1R-expressing cells, FRET antagonist read-out; inhibition, % at 6.6 µM; 1.8% of 330,000 active; AID 485270; in the data active = inhibition mostly above about 38%, no sharp cut-off; inactive = mostly below about 40%;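 note: 0% = agonist challenge alone and 100% = reference antagonist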
An asterisk follows results filed as active; nt = no result given.

SMILES	CHO parental Ca	TAAR1 agonist	GPR7 antag	OX1R antag-1	TAAR1 antag	OX1R antag-2
COc1ccccc1OCCNC(=O)C1CCN(C(C)=O)CC1	8	6	-4	-13	-12	12
CC(=O)c1sc(Nc2ccccn2)nc1C	-4	17	5	7	-7	73*
CCOc1cc(CNCCN2CCOCC2)ccc1OCc1ccccc1Cl	-4	4	21	-18	-26	9
CC(C)[C@H](NC(=O)OC(C)(C)C)c1cc(C(=O)N[C@@H](C)c2ccccc2)c(N)s1	nt	-1	nt	nt	-27	nt
Cc1nc2ccc(NC(=O)c3ccc(Cl)c(S(=O)(=O)N(C)c4ccccc4)c3)cc2s1	41*	13	1	28	51*	50
O=C(C[n+]1ccc(/C=C/c2ccccc2)cc1)c1ccc2c(c1)OCCO2	-15	44*	-4	-18	-6	23
CCOC(=O)C1CCCN(c2cc(NCCCO)c([N+](=O)[O-])c3nonc23)C1 (centres undefined)	-6	6	-4	-30	-17	73*
O=C(NCc1cccnc1)c1cc(C2CCCN(C(=O)c3ccccn3)C2)on1 (centres undefined)	nt	13	nt	nt	-7	nt
Cc1ccc(C)c(CC(=O)N2CCCC(c3cc(C(=O)NCc4ccccc4)no3)C2)c1 (centres undefined)	nt	0	nt	nt	0	nt
Cc1cc(C(=O)CSCc2nnc3n(CCC(C)C)c(=O)c4ccccc4n23)c(C)n1C	nt	nt	1	nt	nt	nt
FC(F)Oc1ccc(NC(=S)NCc2ccccc2)cc1Cl	34*	6	13	9	28	14
CC(C)C[C@@H](CN(C)N=O)N(C[C@H](Cc1ccccc1)N(CCc1ccccc1)N=O)N=O	-9	28	7	4	43	17
COCCNC(=O)C(c1ccc(F)cc1)N(Cc1ccccc1)C(=O)CCC(=O)Nc1ccccn1 (centres undefined)	-25	0	-16	10	3	70*
O=C(COC(=O)c1c(F)cccc1F)Nc1cccc(S(=O)(=O)N2CCCCC2)c1	nt	14	nt	nt	50*	nt
COC(=O)C1=C(O)/C(=C/c2cccc(OC)c2O)N=C1C	14	0	-12	-16	-16	63*
CC(=O)Nc1cccc(NC(=O)CSc2n[nH]c(-c3ccccc3)n2)c1	-6	3	nt	11	6	47*
CC1CCN(CCCOc2ccc(Br)cc2Cl)CC1	-12	39*	7	-21	2	9
O=C(c1cc2sccc2n1Cc1ccccc1)N1CCN(c2nc3ccccc3s2)CC1	35*	0	24	-10	-7	17
COC(=O)[C@@H](Cc1ccccc1)NC(=O)[C@H]1O[C@@H](n2cnc3c(=O)[nH]c(N)nc32)[C@H](O)[C@@H]1O	nt	1	nt	nt	4	nt
O=C(N[C@@H](Cc1cccnc1)C(=O)N1CCC[C@H]1C(=O)NC1CCCC1)c1cccs1	nt	1	nt	nt	-16	nt
N#C/C(=C/c1ccc(-c2cc([N+](=O)[O-])ccc2Cl)o1)C(N)=O	9	3	-2	14	2	54*
CC1CCCN(C(=O)COC(=O)CSc2ccc(C(N)=O)cc2[N+](=O)[O-])C1 (centres undefined)	-15	1	nt	-16	9	74*
CCN1CCN(c2ccc(Nc3ccnc4ccccc34)cc2)CC1	-7	1	nt	-16	-5	30*
COC(=O)C1N[C@@H]([C@@H](NC(=O)COc2ccccc2)C(=O)Nc2ccc(OC)cc2)SC1(C)C (some centres undefined)	-14	13	nt	-12	46	38
O=C(O)c1ccc(NCc2ccncc2)cc1	-14	9	10	2	-1	8
SMILES	CHO parental Ca	TAAR1 agonist	GPR7 antag	OX1R antag-1	TAAR1 antag	OX1R antag-2
CCOC(=O)c1c(NC(=O)COC(=O)c2nc(Cl)ccc2Cl)sc(C(=O)N(C)C)c1C	-20	12	nt	-20	51*	10
COc1ccc(CCNCC(O)COc2cccc(Br)c2)cc1OC (centres undefined)	-33	16	2	-14	-9	3
COc1ccc(-n2c(O)c(/C=N/NS(=O)(=O)c3ccc(C)cc3)c3ccccc3c2=O)cc1OC	2	21	-15	-1	42	10
Cc1cc(Br)cn2c(Cc3ccsc3)c(-c3cccc(Br)c3)nc12	nt	1	nt	nt	-18	nt
O=C(Nc1cc(=O)c2ccccc2o1)N1CCCCC1	-21	13	-7	-13	31	2
C/C(=N\NC(=O)c1ccc(-c2ccccc2)cc1)C1C(=O)c2ccccc2C1=O	8	8	1	-9	-18	64
COc1ccc(N2C(=O)c3n[nH]c(C(C)C)c3C2c2ccc(C)cc2)cc1 (centres undefined)	nt	4	nt	nt	-29	nt
COc1ccc(S(=O)(=O)N2CCOC2CNC(=O)C(=O)NCCc2c[nH]c3ccccc23)cc1C (centres undefined)	-1	9	-9	5	37	55*
O=C(OCc1nnc(-c2ccccc2)o1)c1ccc([N+](=O)[O-])s1	-4	6	nt	2	14	47*
c1ccc(CNc2nc(NCc3cccs3)nc3ccsc23)cc1	nt	52*	nt	nt	81*	nt
Cc1ccc(C(=O)c2coc3c2C(=O)C(=O)c2ccccc2-3)cc1	-25	13	11	1	22	47*
CCC(C)(C)NC(=O)C(c1ccc(F)cc1)N(Cc1ccco1)C(=O)c1cnccn1 (centres undefined)	-13	-1	4	-21	14	35
Cc1cccc(OCCC(=O)Nc2ccc(C)c(S(=O)(=O)N3CCOCC3)c2)c1	-9	8	nt	-6	5	11
CC(C)(C)OC(=O)N1CCc2onc(-c3ccc(Cl)cc3)c2C1=O	nt	-2	nt	nt	5	nt
CC(C)C1O/C(=N/C(=O)Nc2ccc(Cl)c(Cl)c2)NC1=O (centres undefined)	44*	31	17	38	-28	11
C#CCn1cc(/C=N/NC(=O)c2cc3ccccc3o2)c2ccccc21	-6	3	-5	-1	15	72*
CCOc1ccc2[nH]c3c(N4CCN(c5ccccn5)CC4)ncnc3c2c1	-9	10	0	-8	24	61*
COc1cc2c3c(c1)C(C)CC(C)(C)N3C(=O)C2=O (centres undefined)	0	-1	14	-77	-45	44*
Cc1nc(NCCc2ccccc2)c2oc3ccccc3c2n1	46*	6	-5	19	27	37*
CC(C(=O)Nc1sc2c(c1C(=O)NCC1CCCO1)CCC2)N1C(=O)c2ccccc2C1=O (centres undefined)	-13	1	12	-13	-4	25
O=C(N/N=C/c1ccc(Cl)c([N+](=O)[O-])c1)C1CC1	1	7	3	8	-2	59*
Cc1ccc(NC(=O)c2ccc3c(c2)C(=O)N(CC2CCCO2)C3=O)cc1C (centres undefined)	-19	7	7	-23	24	31
O=C(O)c1cccc(N2C(=O)c3ccc4c5c(ccc(c35)C2=O)C(=O)N(c2cccc(C(=O)O)c2)C4=O)c1	14	-1	2	-8	-4	74*
O=[N+]([O-])c1cc(Cl)cc(/C=N/NC(=S)Nc2ccc(S(=O)(=O)N3CCOCC3)cc2)c1O	-3	-2	-12	-12	29	75*
